# Results taken from ChEMBL document CHEMBL3853270, “Influence of Birch Bark Triterpenes on Keratinocytes and Fibroblasts from Diabetic and Nondiabetic Donors” (2016).
# Calls of active or inactive are those of the source. The rule behind the calls is not given here.
# Key:
# Assay type in all cases: functional
# [1] = test system: Keratinocyte; assay: Effect on growth factor related gene expression in non-diabetic adult human primary keratinocytes assessed as PDGFB mRNA levels at 9.81 uM after 6 hrs by qPCR analysis
# How it was run: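 Primary human keratinocytes (nondiabetic young or adult, diabetic adult donors) were exposed to compound for 6 h, with 0.1% DMSO as solvent control. Total RNA came from 400 000 cells per sample and was assayed on a Fluidigm Biomark high-throughput qPCR chip. Results are fold change vs solvent control, from 2−4 independent experiments on two donors per group, with SD. Groups were compared by one-way ANOVA with Bonferroni post-test.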
# [2] = test system: Fibroblast; assay: Effect on antiinflammatory related gene expression in non-diabetic adult human primary fibroblasts assessed as SOCS3 mRNA levels at 9.81 uM after 6 hrs by qPCR analysis
# How it was run: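 Primary dermal fibroblasts from one nondiabetic young, one nondiabetic adult and one diabetic adult donor; 320 000 cells per sample, 6 h at 1.96 or 9.81 μM. RNA measured on a high-throughput qPCR chip. Fold change versus 0.1% DMSO control, four independent experiments, SD, one-way ANOVA with Bonferroni post-test.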
# [3] = test system: Fibroblast; assay: Effect on chemokines related gene expression in non-diabetic young human primary fibroblasts assessed as IL8 mRNA levels at 9.81 uM after 6 hrs by qPCR analysis
# How it was run: (§1)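 Primary human dermal fibroblasts (young or adult nondiabetic, adult diabetic donor) were treated for 6 h against a 0.1% DMSO solvent control. RNA from 320 000 cells per sample was measured by Fluidigm Biomark high-throughput qPCR. Values are fold change relative to solvent control, from four independent experiments, with SD. One-way ANOVA with Bonferroni post-test was applied.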
# [4] = test system: Fibroblast; assay: Effect on growth factor related gene expression in diabetic adult human primary fibroblasts assessed as GDF15 mRNA levels at 9.81 uM after 6 hrs by qPCR analysis; how it was run: as §1
# [5] = Upregulation of wound healing activity related soluble ICAM1 protein levels in non-diabetic adult human primary keratinocytes at 1.96 uM after 24 hrs by bead-based suspension array analysis; details: Keratinocyte
compound,measurement,setting,value
C=C(C)[C@@H]1CC[C@]2(CO)CC[C@]3(C)[C@H](CC[C@@H]4[C@@]5(C)CC[C@H](O)C(C)(C)[C@@H]5CC[C@]43C)[C@@H]12 [BETULIN],fold change (FC),[1],0.9
same,fold change (FC),[2],24.6
same,fold change (FC),[3],32
same,fold change (FC),[4],1.8
same,Activity,[5],Active
